Laboratory results from publication PMC3415686 (Bioorganic & medicinal chemistry letters, 2012).

Assays:
[1] = system: wt-Ba/F3; assay: Cytotoxicity on wt; assay type: cell-based, murine
Outline: (§1)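 Murine pre-B Ba/F3 cells transformed with the Bcr-Abl oncogene were used for cellular Bcr-Abl inhibition. Transformed cells grow without interleukin-3 (IL-3). Untransformed parental Ba/F3 cells proliferate only when IL-3 is present.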

[2] = target: wt Bcr-Abl-Ba/F3 (Homo sapiens, UniProt P00519+P11274); assay: Cellular antiproliferative activity on wt Bcr-Abl-Ba/F3; assay type: cell-based, murine; conditions: for antiproliferative activity against wild-type Bcr-Abl (in words): Ba/F3 cells transformed with Bcr-Abl
Outline: as §1

[3] = target: Bcr-Abl-T315I-Ba/F3 (Homo sapiens, UniProt P00519+P11274, T315I); assay: Cellular antiproliferative activity on mutant Bcr-Abl-T315I-Ba/F3; assay type: cell-based, murine
Outline: as §1

[4] = system: panel of 353 kinases; assay: KINOMEscan kinase selectivity profiling; assay type: binding; conditions: 10 μM
Outline: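 KINOMEscan competition binding screen with the test compound at 10 μM against 353 kinases. Hits were kinases with an Ambit score below 10% of the DMSO control. S(10) is the number of kinases scoring below ten divided by the total number of kinases tested at that concentration.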

[5] = Pharmacokinetics following oral and intravenous delivery; assay type: in vivo, rats; conditions: rat
Outline: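 Rats were dosed with the test compound orally and intravenously; the oral dose was 2 mg/kg. Serum drug levels were followed to derive oral bioavailability (%F), half-life, Cmax and clearance.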

## CCN1CCN(Cc2ccc(NC(=O)Nc3cccc(-c4ccc5nc(NC(=O)C6CC6)sc5n4)c3)cc2C(F)(F)F)CC1 [Compound 32]
[1]; urea linkage in place of amide
  increased cytotoxicity towards parental Ba/F3 cells (urea linkage): approximately 5 fold
[2]; urea linkage in place of amide
  improved activity on wild-type Bcr-Abl (urea linkage): 5–10 fold
[3]; urea linkage in place of amide
  improved activity on T315I Bcr-Abl (urea linkage): 5–10 fold

## Cc1cn(-c2cc(NC(=O)c3cccc(-c4ccc5nc(NC(=O)C6CC6)sc5n4)c3)cc(C(F)(F)F)c2)cn1 [Compound 26]
[4]
  S(10) score (kinases inhibited below a score of ten / total kinases tested): 0.36
[5]; IV 1 mg/kg
  AUC (%extrapolated): 8.7%
[5]; PO 2 mg/kg
  AUC (%extrapolated): 21%
[5]; serum, iv, 1 mg/kg
  Tmax: 8.4 min
[5]; serum, po, 2 mg/kg
  Tmax: 66 min

## CCN1CCN(Cc2ccc(NC(=O)c3cccc(-c4ccc5nc(NC(=O)C6CC6)sc5n4)c3)cc2C(F)(F)F)CC1 [Compound 22]
[1]; relative to 11
  decrease in cytotoxicity against parental Ba/F3 cells relative to 11: 3 fold
[2]; read-out: Cellular antiproliferative activity (EC50, μM) Bcr-Abl (wt), wt Bcr-Abl-Ba/F3
  EC50: 0.098 µM
[4]
  S(10) score (kinases inhibited below a score of ten / total kinases tested): 0.10
[5]; IV 1 mg/kg
  AUC (%extrapolated): 35.3%
[5]; PO 2 mg/kg
  AUC (%extrapolated): 35%
[5]; serum, iv, 1 mg/kg
  Tmax: 4.8 min
  clearance: 13 mL/min/kg
[5]; serum, po, 2 mg/kg
  Tmax: 162 min
[3]; relative to 11
  improvement in cellular antiproliferative activity relative to 11 against T315I-Bcr-Abl: ~6 fold

## CCN1CCN(Cc2ccc(NC(=O)c3ccc(C)c(-c4ccc5nc(NC(=O)C6CC6)sc5n4)c3)cc2C(F)(F)F)CC1 [Compound 27]
[2]
  antiproliferative activity against wild-type Bcr-Abl (in words): exceptionally potent

## Nc1nc2ccc(-c3cccc(C(=O)Nc4cccc(C(F)(F)F)c4)c3)nc2s1 [Compound 9a]
[2]
  antiproliferative activity against wild-type Bcr-Abl (in words): did not display antiproliferative activity
[3]; Ba/F3 cells transformed with T315I-Bcr-Abl
  antiproliferative activity against T315I-Bcr-Abl (in words): did not display antiproliferative activity

## Cc1cn(-c2cc(NC(=O)Nc3cccc(-c4ccc5nc(NC(=O)C6CC6)sc5n4)c3)cc(C(F)(F)F)c2)cn1 [Compound 33]
[3]; compared to 22
  reduction in cellular activity against T315I-Bcr-Abl compared to 22: ~4 fold

## O=C(Nc1ccc(N2CCNCC2)c(C(F)(F)F)c1)c1cccc(-c2ccc3nc(NC(=O)C4CC4)sc3n2)c1 [Compound 24]
[2]; relative to 22, cell line not given
  loss of cellular activity relative to 22: approximately 10 fold
